According to ChEMBL document CHEMBL4138103, “Discovery of efficient stimulators for adult hippocampal neurogenesis based on scaffolds in dragon's blood” (Eur J Med Chem, 2017):
Calls of active or inactive are those of the source. The calls are words filed in the database; no cut-off is given here.

Columns and labels:
[1] = Cytotoxicity against human SH-SY5Y cells assessed as cell survival at 500 uM after 24 hrs by MTT assay relative to control; assay type: cell-based; conditions: read-out: Survival
Summary of the method: (§1)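 SH-SY5Y human neuroblastoma cells seeded at 5 × 10⁴ cells/mL, incubated 24 h at 37 °C, then exposed to compounds at final concentrations of […] for 24 h. MTT added for a further 4 h at 37 °C. Absorbance read at 570 nm and reported as percent viability. Five parallel samples per condition.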

[2] = Cytotoxicity against human SH-SY5Y cells assessed as cell survival at 1000 uM after 24 hrs by MTT assay relative to control; assay type: cell-based; conditions: read-out: Survival; summary of the method: as §1
[3] = Cytotoxicity against human SH-SY5Y cells assessed as cell survival at 100 uM after 24 hrs by MTT assay relative to control; assay type: cell-based; conditions: read-out: Survival; summary of the method: as §1
Rattus norvegicus [4] = assay: In vivo neurogenic activity in Sprague-Dawley rat neural progenitor cells at 4 mg/kg, ip qd pretreated for 28 days followed by BrdU addition at 2 hrs interval for twice on day 29 measured after 24 hrs by BrdU incorporation assay relative to control; assay type: functional
Summary of the method: (§2)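 Male SD rats aged 10 weeks, acclimatized 7 days (11 weeks old at start), dosed ip once daily for 28 days with compound in soybean oil containing 10% ethanol; vehicle group received 10% ethanol in oil. On day 29, BrdU in saline given twice at 100 mg/kg, 2 h apart. Rats sacrificed 24 h after the last BrdU. BrdU+ cells in SGZ-GCL counted by DAB immunostaining of 30 µm cryosections; n = 8; mean ± SEM.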

Rattus norvegicus [5] = assay: In vivo neurogenic activity in Sprague-Dawley rat neural progenitor cells at 2.2 mg/kg, ip qd pretreated for 28 days followed by BrdU addition at 2 hrs interval for twice on day 29 measured after 24 hrs by BrdU incorporation assay; assay type: functional, organism-based; summary of the method: as §2

SMILES | viability at 24 h, 500 µM [1] [%] | viability at 24 h, 1000 µM [2] [%] | viability at 24 h, 100 µM [3] [%] | Activity (Rattus norvegicus [4]) | Activity (Rattus norvegicus [5])
Oc1ccc(/C=C/c2ccc3c(c2)OCCO3)cc1 | 2 | -0.08 | 2.8 |  | 
COc1ccc(/C=C/c2cccc(OC(F)(F)F)c2)cc1 | 40.5 | 38.7 | 40.2 |  | 
CC(=O)N(C)c1ccc(/C=C/c2ccc3c(c2)OCO3)cc1 | 15.8 | 5.89 | 50.4 | inactive | 
O=C(Nc1ccc(/C=C/c2ccc3c(c2)OCO3)cc1)c1cccs1 | 54.4 | 49.1 | 62.5 | Active | 
Cc1cc(C)cc(/C=C/c2ccc(O)cc2)c1 | 1.84 | 2.88 | 7.31 |  | 
CN(C)c1ccc(/C=C/c2ccc3c(c2)OCO3)cc1 | 51.2 | 52.6 | 83.3 | Active | 
COc1ccc(/C=C/c2ccc3c(c2)OCO3)cc1 | 69.6 | 62.8 | 76.1 | Active | 
CC(=O)Oc1ccc(/C=C/c2cc(C)cc(C)c2)cc1 | 2.8 | 18.4 | 3.24 |  | 
COc1ccc(/C=C/c2ccc(N)c(F)c2)cc1 | 65.1 | 47.8 | 80 |  | 
CCOc1ccc(C#Cc2ccc3c(c2)OCO3)cc1 | 41 | 38.1 | 56.5 | inactive | 
CN(C)c1ccc(/C=C/C(=O)c2ccc3c(c2)OCO3)cc1 | 40.2 | 23.7 | 49.8 |  | 
Cc1ccc(C#Cc2ccc3c(c2)OCO3)cc1 | 24.8 | 23.7 | 51.9 |  | 
CCCC(=O)Nc1ccc(/C=C/c2ccc3c(c2)OCO3)cc1 | 40.7 | 33.3 | 58.8 | Active | 
Cc1ccc(C#Cc2ccc(OCc3ccccc3)cc2)cc1 | 72.5 | 68 | 94.2 |  | 
COc1cc(/C=C/c2ccc(O)cc2)cc(OC)c1 [PTEROSTILBENE] | 32.7 | 51.4 | -0.58 | Active | 
COc1cc(/C=C/c2ccc3c(c2)OCO3)cc(OC)c1 | 60.9 | 45.7 | 74 |  | 
CC(=O)Oc1ccc(/C=C/c2ccc3c(c2)OCO3)cc1 | 21.3 | 17.8 | 84.5 |  | inactive
Oc1ccc(/C=C/c2cc(F)cc(F)c2)cc1 | -11 | -7.78 | -13.6 |  | 
COc1ccc(/C=C/c2ccc(O)cc2)cc1OC | 44.1 | 35.3 | 56.8 |  | 

SMILES | viability at 24 h, 500 µM [1] [%] | viability at 24 h, 1000 µM [2] [%] | viability at 24 h, 100 µM [3] [%] | Activity (Rattus norvegicus [4]) | Activity (Rattus norvegicus [5])
Nc1ccc(/C=C/c2ccc3c(c2)OCO3)cc1 | 39.1 | 32.2 | 47.6 |  | 
N#Cc1cccc(/C=C/c2ccc(O)cc2)c1 | 16.9 | 14.9 | 20.9 |  | 
COc1cc(/C=C/c2ccc(NC(C)=O)cc2)cc(OC)c1 | 48.5 | 45.2 | 54.5 | Active | 
CC(=O)Nc1cccc(/C=C/c2ccc3c(c2)OCO3)c1 | 7.78 | 2.7 | 20.9 |  | 
Nc1ccc(/C=C/c2cccc(OC(F)(F)F)c2)cc1 | 31.9 | 26.9 | 51.8 |  | 
COc1cc(/C=C/C(=O)c2ccc3c(c2)OCO3)ccc1O | 25.2 | 26.2 | 16.3 |  | 
Oc1ccc(/C=C/c2ccc(Cl)cc2)cc1O | 69.2 | 38.5 | 107 |  | 
COc1ccc(C#Cc2ccc(OC)c(OC)c2)cc1 | 78.9 | 65.5 | 94.1 |  | 
COc1ccc2c(c1)OC(c1ccc3c(c1)OCO3)CC2=O (centres undefined) | 44.8 | 27.3 | 73.2 |  | 
COc1ccc(/C=C/c2ccc(N)cc2)cc1OC | 51.7 | 50.4 | 53.7 |  | 
COc1cccc(/C=C/c2ccc3c(c2)OCO3)c1 | 52.7 | 32 | 72.5 |  | 
COc1ccc(/C=C/c2cccc(C#N)c2)cc1 | 67 | 48.3 | 66.3 |  | 
C(=C\c1ccc2c(c1)OCO2)/c1ccc(OCc2ccccc2)cc1 | 72.7 | 80.6 | 67.3 |  | 
COc1ccc(/C=C/c2ccc(NC(C)=O)c(F)c2)cc1 | 1.52 | 0.69 | 14.2 |  | 
COc1ccccc1/C=C/c1ccc2c(c1)OCO2 | 33.6 | 23.6 | 36.1 |  | 
CC(=O)Nc1ccc(/C=C/c2ccc3c(c2)OCO3)cc1F | 82 | 75.1 | 86.7 | Active | 
COc1ccc(C#Cc2cc(C)cc(C)c2)cc1 | 24.3 | 22.1 | 54.2 |  | 
Oc1ccc(/C=C/c2cc(C(F)(F)F)cc(C(F)(F)F)c2)cc1 | -0.07 | -3.86 | -4.81 |  | 
COc1cc(/C=C/C(=O)c2ccc(O)cc2)cc(OC)c1 | 3.53 | 2.57 | 5.64 |  | 

SMILES | viability at 24 h, 500 µM [1] [%] | viability at 24 h, 1000 µM [2] [%] | viability at 24 h, 100 µM [3] [%] | Activity (Rattus norvegicus [4]) | Activity (Rattus norvegicus [5])
CCCCCc1ccc(C#Cc2ccc(OCc3ccccc3)cc2)cc1 | 51.3 | 49 | 62.6 |  | 
CC(=O)Nc1ccc(/C=C/C(=O)c2ccc3c(c2)OCO3)cc1 | 2.78 | 4.69 | 6.71 |  | 
COc1cccc(/C=C/c2ccc(NC(C)=O)cc2)c1 | 26.1 | 11.9 | 44.5 |  | 
COc1cc(/C=C/c2ccc(O)cc2)cc(OC)c1OC | 25.9 | 21.2 | 27.5 |  | 
CCCCCOc1ccc(C#Cc2ccc3c(c2)OCO3)cc1 | 22.9 | 15.3 | 69.8 |  | 
COc1ccc(C#Cc2cc(C(F)(F)F)cc(C(F)(F)F)c2)cc1 | 20.9 | 18.3 | 28.6 |  | 
C(#Cc1cccs1)c1ccc2c(c1)OCO2 | 27.5 | 17.7 | 43.9 |  | 
COc1ccc(C(=O)/C=C/c2ccc3c(c2)OCO3)c(O)c1 | 59.9 | 49.3 | 90.4 |  | 
CC(=O)Nc1ccc(C#Cc2ccc3c(c2)OCO3)cc1 | 51.3 | 35.2 | 63.2 | inactive | 
CC(=O)c1ccc(/C=C/c2ccc(O)cc2)cc1 | 59.2 | 24.6 | 94.4 |  | 
O=C(Nc1ccc(/C=C/c2ccc3c(c2)OCO3)cc1)C(F)(F)F | 53.4 | 41.5 | 75.2 | inactive | 
COc1ccc(C(=O)/C=C/c2ccc(O)c(OC)c2)cc1 | 39.8 | 165 | 13.3 |  | 
C(#Cc1ccc2c(c1)OCO2)c1ccsc1 | 32.9 | 21 | 46.2 |  | 
COc1ccc(/C=C/c2ccc(Cl)cc2)cc1OC | 51.6 | 56.4 | 57.3 |  | 
CC(=O)c1ccc(/C=C/c2ccc3c(c2)OCO3)cc1 | 63.5 | 53.9 | 70.3 |  | 
N#Cc1ccc(/C=C/c2ccc3c(c2)OCO3)cc1 | 43.7 | 36.1 | 110 | Active | 
C(=C\c1ccc2c(c1)OCO2)/c1ccncc1 | 4.26 | 3.56 | 8.43 |  | 
COc1ccc(/C=C/C(=O)c2ccc3c(c2)OCO3)cc1O | 22.2 | 17.1 | 44.7 |  | 
Oc1ccc(/C=C/c2cccc(OC(F)(F)F)c2)cc1 | 55.4 | 5.06 | 77.1 |  | 
